In ChEMBL document CHEMBL1145455, “Cytotoxic withanolides from the flowers of Datura metel” (J Nat Prod, 2007):

Legend:
Assay type in all cases: functional, cell-based
K562 = test: Cytotoxicity against human K562 cells after 48 hrs; settings: K562, 48 h
Summary of the method: (§1)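 MTT colorimetric assay. Cells were kept in RPMI-1640 with 10% fetal bovine serum at 37 °C, 5% CO2, humidified. They were seeded at 6 × 10^4 cells/mL and allowed to attach for 24 h. Diluted samples were then added for 48 h. MTT (0.5 mg/mL) was added for 3 h, and optical density was read at 550 nm.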

A549 = test: Cytotoxicity against human A549 cells after 48 hrs; settings: A549, 48 h; summary of the method: as §1
BGC-823 = test: Cytotoxicity against human BGC823 cells after 48 hrs; settings: BGC-823, 48 h; summary of the method: as §1

Row | Compound | IC50 (K562) | IC50 (A549) | IC50 (BGC-823)
1 | C=C1C(=O)O[C@@H]2C[C@@]1(C)OC[C@H]2C1CC[C@H]2[C@@H]3C[C@H]4O[C@]45C[C@H](O)CC(=O)C5(C)[C@H]3CCC12C (stereo partly drawn) | 460 nM | 1700 nM | 1000 nM
2 | C=C1C(=O)O[C@@H]2C[C@@]1(C)OC[C@H]2C1CCC2C3C[C@H]4OC(=O)CC=CC4=C(C)C3CCC21C (stereo partly drawn) [1,10-SECO-WITHAMETELIN B] | > 10000 nM | > 10000 nM | > 10000 nM
3 | C=C1C(=O)O[C@@H]2C[C@@]1(C)OC[C@H]2C1CCC2C3C[C@H]4OC(=O)CC=CC4=C(C)C3C[C@@H](O)C21C (stereo partly drawn) [12BETA-HYDROXY-1,10-SECO-WITHAMETELIN B] | > 10000 nM | > 10000 nM | > 10000 nM
4 | COc1cccc2c1C(=O)c1c(O)c3c(c(O)c1C2=O)C[C@@](O)(C(=O)CO)C[C@@H]3O[C@H]1C[C@H](N)[C@H](O)[C@H](C)O1 [DOXORUBICIN] | 580 nM | 750 nM | 350 nM
5 | C=C1C(=O)O[C@@H]2C[C@@]1(C)OC[C@H]2C1CCC2C3C[C@H]4O[C@]45CC=CC(=O)C5(C)C3C[C@@H](O)C21C (stereo partly drawn) [WITHAMETELIN I] | 50 nM | 1200 nM | 1300 nM
6 | C=C1C(=O)O[C@@H]2C[C@@]1(C)OC[C@H]2C1CCC2C3C[C@@H](O)[C@@]4(O)CC=CC(=O)C4(C)C3C[C@@H](O)C21C (stereo partly drawn) [WITHAMETELIN J] | 2500 nM | > 10000 nM | 5200 nM
7 | C=C1C(=O)O[C@@H]2C[C@@]1(C)OC[C@H]2C1CCC2C3C[C@@H](O)C4=CC=CC(=O)C4(C)C3C[C@@H](O)C21C (stereo partly drawn) [WITHAMETELIN K] | 120 nM | 3500 nM | 1900 nM
8 | C=C1C(=O)O[C@@H]2C[C@]1(C)OC[C@H]2[C@H]1CC[C@H]2[C@@H]3CC=C4CC=CC(=O)[C@]4(C)[C@H]3C[C@@H](O)[C@]12C [WITHAMETELIN L] | 550 nM | 2000 nM | 1600 nM
9 | C=C1C(=O)O[C@@H]2C[C@@]1(C)OC[C@H]2C1CCC2C3CC=C4C=CCC(=O)C4(C)C3C[C@@H](O)C21C (stereo partly drawn) [WITHAMETELIN M] | > 10000 nM | > 10000 nM | > 10000 nM
10 | C=C1C(=O)O[C@@H]2C[C@@]1(C)OC[C@H]2C1CCC2C3C[C@H](O)[C@]4(O)CC=CC(=O)C4(C)C3CCC21C (stereo partly drawn) [WITHMETELIN O] | > 10000 nM | > 10000 nM | > 10000 nM
11 | CC1=C(CO[C@@H]2O[C@H](CO)[C@@H](O)[C@H](O)[C@H]2O)C(=O)O[C@@H]([C@@H](CO)C2CCC3C4C[C@@H](O)[C@@]5(O)CC=CC(=O)C5(C)C4CCC32C)C1 (stereo partly drawn) [WITHMETELIN P] | > 10000 nM | > 10000 nM | > 10000 nM
